Results published in PubChem BioAssay.
Unmarked numbers belong to inactive results. Records with an inconclusive call do not appear. The source made the active and inactive calls.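 The calls were made as follows, unless noted: active = cell viability at or below a set limit in both duplicate runs, the limit being the all-compound median minus 4 SD (cut at about 23% in these data, passing the limit was not always enough); inconclusive = no clear call, values can overlap the other calls; inactive = the rest.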

Tests used:
[1] = S. cerevisiae growth inhibition in permissive medium (OD615), pilot counter-assay for S. cerevisiae lifespan shortening project, permissive growth control (AID 705;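 active = growth inhibition above 25% in both replicates, a cutoff set 3 SD above the mean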); settings: OD615, 24 h, at 10 µM, stronger effect = higher value
Procedure, shortened: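 System: engineered DeaD yeast; Medium: permissive raffinose/galactose medium; Compound dosing: 10 µM single dose, 0.25% DMSO; Incubation: 4 h cell pre-growth, 24 h exposure at 30 °C; Technique: OD at 615 nm; Evaluation: growth inhibition from lowered OD615 after 24 h.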

[2] = S. cerevisiae growth inhibition in restrictive medium, OD615, pilot screen, restrictive growth control, yeast lifespan reduction project (AID 706;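 active = growth inhibition above a set limit, 3 SD over mean compound inhibition, in both replicates, cut at about 43% in these data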;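 also: modified DeaD lifespan yeast strain shifted to restrictive glucose medium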); settings: OD615, 48 h, at 10 µM, stronger effect = higher value
Procedure, shortened: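 Material: modified S. cerevisiae; buffer or medium: CSMM-D glucose medium; doses: one concentration, 10 µM final, 0.25% DMSO; incubation: 48 h compound exposure at 30 °C; detection: optical density at 615 nm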

[3] = doxorubicin toxicity protection in MRP-1 cells – H69AR cells, CellTiter-Glo, duplicate, MRP-1 activator project, pilot screen (AID 807;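 active = viability increase at or above a cutoff of the median across tested compounds plus 3 SD, cut at about 8.5% in these data, passing the limit was not always enough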;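 also: compound pretreatment 18-22 h then 72 h combined with doxorubicin; 0% = doxorubicin alone and 100% = vehicle without doxorubicin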); settings: H69AR viability with doxorubicin, CellTiter-Glo luminescence; at 10 µM; stronger effect = higher value
[4] = viability of HCT116 without oncogenic beta-catenin – human colon tumor cells, pilot screen (AID 823); settings: HCT116 beta-catenin knockout viability, CellTiter-Glo, 60 h; at 10 µM; stronger effect = lower value;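 also: 0% = wells killed by 20 µM Hyamine and 100% = untreated DMSO cell wells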
[5] = viability of PTEN-null HCT116 cells – cell-based, HCT116 clonal line, CellTiter-Glo, pilot screen (AID 824;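 active = viability at or below 27.92% in each of two runs, the all-compound median minus 4 SD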;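 also: 0% = 20 µM Hyamine control and 100% = vehicle cell control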); settings: HCT116 PTEN-deleted viability, 60 h, at 10 µM, stronger effect = lower value
[6] = RAM pathway blockade in budding yeast – dse1pr::URA3 reporter, 5-FOA selection, pilot screen (AID 869;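 active = inhibition over a set limit, the all-compound mean plus 3 SD, in both replicate runs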;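 also: 0% = DMSO wells with no growth and 100% = 10 µM 1-NA-PP1 with full growth; RAM network block rescues cells from 5-FOA so hits raise OD615 growth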); settings: S. cerevisiae dse1pr::URA3 5-FOA growth, OD615, 2 d; at 10 µM; stronger effect = higher value; strain carries analog-sensitive mutant Cbk1 kinase
[7] = RAM signaling pathway blockade in yeast – S. cerevisiae, Pdr1DBD-CYC8 efflux-inhibited sensitized strain, primary screen (AID 1298;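 active = RAM network inhibition above 8.4% in each of two replicates, 3 SD over the compound average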;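 also: 0% = DMSO untreated cells without growth and 100% = 10 µM 1-NA-PP1 full growth; higher means more yeast growth rescued from 5-FOA killing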); settings: S. cerevisiae cbk1-as DSE1-URA3 strain, 5-FOA growth OD615, 2 d; at 50 µM; stronger effect = higher value

SMILES | growth inhibition [1] [%] | growth inhibition [2] | viability increase [3] [%] | viability [4] | viability [5] | inhibition [6] [%] | RAM network inhibition [7] [%]
CC(Oc1ccc(Cl)cc1Cl)C(=O)NCCN1CCOCC1 (centres undefined) | -8.7 | 4.87% | -2.33 | 100% | 97.5% | -0.29 | 1.53
COc1cc(NC(=O)C2CCCC2)c(OC)cc1Cl | -8.4 | -12% | -3.09 | 81.9% | 78.4% | 1.02 | -0.72
COc1ccc(NC(=O)c2ccc(CN3CCN(c4ccccc4)CC3)cc2)cc1 | -7.38 | -9.14% | -0.09 | 67.4% | 73.1% | 2.54 | 9.97
O=C(O)c1n[nH]c2ccccc12 | -1.77 | -21.2% | -2.36 | 99.2% | 95.6% | 0.89 | 0.16
O=C(NC(Nc1ncccn1)C(=O)c1ccccc1)c1ccccc1 (centres undefined) | 5.63 | -0.54% | -0.49 | 96.6% | 98.5% | -0.25 | 2.01
O=C(Nc1nnc(-c2cccs2)o1)c1cccc(C(F)(F)F)c1 | -14.9 | 7.83% | -0.12 | 15.5% (active) | 19.5% (active) | 1.56 | 3.02
COc1cccc(N(CC(=O)NCc2cccnc2)S(C)(=O)=O)c1 | -11.3 | -4.04% | -1.47 | 95.1% | 94.6% | 0.625 | 3.01
O=C(c1cccc2c1-c1ccccc1/C2=N/O)N1CCCCC1 | 6.27 | -0.58% | -3.72 | 88.5% | 92.3% | 0.91 | 4.23
COc1cccc(C(=O)NC2CC3CCCC(C2)N3CC(=O)Nc2ccc(N(C)C)cc2)c1 (centres undefined) | -14.1 | -14.7% | -0.9 | 85.4% | 87.8% | 0.955 | 1.97
CC(=O)c1ccc(OCC(O)CN2CCN(c3ccccn3)CC2)cc1 (centres undefined) | 2.13 | 4.88% | 0.37 | 102% | 103% | 1.18 | 2.51
Cc1cc2c(cc(C(=O)N3CCC(C(=O)NC4CCCC4)CC3)n2Cc2c(F)cccc2Cl)o1 | -3.7 | -5.26% | -1.51 | 62% | 54.8% | 0.72 | 3.45
COc1ccc(NC(=O)CSc2nnc(-c3ccccn3)n2N)cc1 | -5.41 | 13.7% | -0.74 | 101% | 97.3% | 0.535 | 4.82
Cn1c(=O)oc2cc(S(=O)(=O)N3CCCC(C(=O)N4CCn5c4nc4ccccc45)C3)ccc21 (centres undefined) | -8.03 | -7.74% | -1.54 | 77.7% | 76.2% | 0.695 | 1.49
CCn1c(SCC(=O)Nc2nnc(C)s2)nc2c(c1=O)SC(C)C2 (centres undefined) | -0.875 | -16.4% | 1.14 | 103% | 96.6% | 2.4 | 2.04
CC(=O)C1=C(C)NC(=O)NC1c1ccccc1 (centres undefined) | -7.36 | -18.6% | -2.61 | 87.3% | 91.5% | 1.03 | 5.38
c1ccc2c(c1)ncc1cccn12 | -16.6 | -12.8% | -5.24 | 104% | 89% | 2.58 | 5.07
CC(Sc1ccc2nnc(-c3ccc(F)cc3)n2n1)C(=O)O (centres undefined) | 8.21 | 52.5% (active) | -1.09 | 100% | 94.2% | 1.28 | 1.27
